# PolyA inh: polyadenylation inhibitors in yeast reporter cells, primary screen, luminescence, S. cerevisiae; S. cerevisiae SKY197-pL101 polyadenylation reporter, beta-gal luminescence; efflux-impaired pdr1/pdr3 knockout yeast; score 100 = 6 SD above DMSO; activity score, % at 12 µM; actives 0.02% (n = 300,000); AID 1875, 2009;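 active means lowest replicate activity score at least 50, where 100 means six control SD above control mean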;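 further: yeast exposed to compound for 9 h at 30 °C; higher score means more reporter readthrough which indicates perturbed polyadenylation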
# Pemphigus Ab inh: inhibitors of pemphigus antibody binding to DSG3, primary screen, biochemical, bead-based, flow cytometry, scFv-GFP. Desmoglein-3 (Homo sapiens), P32926. AID 588358, 2011. binding (percent of control), % at 10 µM. actives 0.48% (n = 310,000). DSG3-coupled beads, scFv-anti-DSG3-GFP binding; hits give low values;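 active means binding more than 3 SD below its plate's average and above zero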;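 further: hits lower antibody fragment binding to DSG3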
# NLRP3 yeast inh: NALP3 inflammasome inhibitors in reconstituted yeast, primary screen, luminescence, uHTS; Yeast reconstituted NLRP3/ASC/caspase-1, beta-gal luminescence, 24 h; inhibition, % at 10 µM; actives 0.39% (n = 330,000); AID 2825, 2010;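 active means inhibition of 50% or more; inactive means inhibition below 50%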;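 further: plate controls were induced DMSO wells for no effect and uninduced yeast grown without galactose for full effect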
# ALR H2O2 inh: inhibitors of human ALR sulfhydryl oxidase, primary screen, biochemical, H2O2 detection, HRP-luminol luminescence, single point | purified ALR, DTT oxidation | inhibition, % (no concentration beside the values) | actives 3.8% (n = 290,000) | AID 485317, 2010;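 active means mean replicate inhibition above about 79%, with every replicate also reaching it, limit read from the data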
# Target sequence (P55789 whole entry, looked up): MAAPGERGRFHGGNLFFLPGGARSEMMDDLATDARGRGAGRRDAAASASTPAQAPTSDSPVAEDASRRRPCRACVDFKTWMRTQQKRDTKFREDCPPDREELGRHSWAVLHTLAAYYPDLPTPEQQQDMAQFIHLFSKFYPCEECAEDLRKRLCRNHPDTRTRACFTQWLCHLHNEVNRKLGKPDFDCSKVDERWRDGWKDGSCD
# Arrestin-AP2 inh: inhibitors of beta-arrestin/AP2 binding, primary screen, biochemical, GPCR trafficking, flow cytometry; beta-arrestin 1 C-terminal peptide binding to AP2 beta2-adaptin appendage (human); FITC-arrestin peptide / GST-AP2 beads; AP2 beta2 appendage carries R879A mutation; inhibition, % at 10 µM; actives 0.31% (n = 340,000);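 active means inhibition above a set limit, near 3 SD of compounds lacking own fluorescence, cut at about 54% in these data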;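 further: plate controls were DMSO wells for no effect and 5 µM unlabelled arrestin peptide for full effect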
#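 System: GST-AP2 R879A glutathione beads; medium: PBS, Tween 20 0.05%, BSA 0.1%; reagent: fluorescein-tagged arrestin peptide at 50 nM final; schedule: pre-incubation 12 min, peptide binding 1 h, room temperature; detection: flow cytometry, FL1 (488/535 nm); read-out: inhibition as reduced fluorescein signal on beads, percent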
# NALP1 yeast inh: NALP1 inflammasome inhibitors in reconstituted yeast, colorimetric, S. cerevisiae, triplicate retest; actives 0.61% (n = 280,000); S. cerevisiae NALP1/ASC/caspase-1 growth, X-gal OD620, 72 h; inhibition, % at 10 µM; in the data active means inhibition mostly above about 24%, no sharp cut-off; inactive means mostly below about 32%
# * marks the source's active call; other numbers are inactive results; x = not tested or not shown. Compounds with a hit are over-represented: about 4.6% of the library has one in this group of screens.
SMILES,PolyA inh,Pemphigus Ab inh,NLRP3 yeast inh,ALR H2O2 inh,Arrestin-AP2 inh,NALP1 yeast inh
CCOc1ccc(C2C(C(=O)c3ccc(C)o3)=C(O)C(=O)N2c2nc(C)c(C(=O)OC)s2)cc1 (configuration not stated),1,x,16,97*,12,22
Cc1cc(N2CCCCC2)nc2ccc(NC(=O)c3ccc(Br)o3)cc12,-13,109,26,x,2,12
CCOc1ccc(N2C(=O)CC(N3CCc4ccccc43)C2=O)cc1 (configuration not stated),-18,x,8,10,4,6
O=C(OCN1C(=O)c2ccccc2C1=O)c1cc(S(=O)(=O)N2CCOCC2)ccc1F,x,103,12,x,28,x
Cc1ccc2oc(C(=O)N3CCN(CC(=O)NC(C)C)CC3)c(C)c2c1,12,117,14,-5,-18,10
Cn1c(CNc2ccc(Br)cc2)nc2ccccc21,-2,94,31,96*,6,-2
CCc1ccc(-c2nc(CSCC(=O)NC3CC3)c(C)o2)cc1,3,104,11,70,6,15
C/C(=N\NC(=O)c1cccc(C)c1O)c1ccc(NC(=O)Cc2ccccc2)cc1,7,102,9,17,3,4
CCOC(=O)CC(=O)Nc1ccc(C(=O)OCC)cc1,13,102,35,-7,0,6
Cn1c(-c2sc3ccccc3c2Cl)n[nH]c1=S,-25,x,18,97*,-5,11
CC(NC(=S)NCCc1ccccc1)C(c1cccs1)N1CCN(C)CC1 (configuration not stated),8,109,5,5,9,14
COc1ccccc1C(=O)NC(=S)Nc1ccc(NC(=O)c2ccco2)cc1,-14,x,0,-7,5,-12
O=C(CNC(=O)c1ccc(Cl)cc1Cl)OCc1cn2cc(Br)ccc2n1,x,x,5,-2,-15,x
CC12CC3CC(C)(C1)CC(C(=O)N1CCN(C(=O)c4ccco4)CC1)(C3)C2,-12,107,12,1,-4,14
Cc1ccc(CNS(=O)(=O)c2cc3c(cc2C)N(C)CCO3)cc1,0,95,8,89*,-4,2
CC(NC(=O)c1ccc(N(C)C)cc1)C(c1cccs1)N1CCN(C)CC1 (configuration not stated),-4,96,-2,78*,-7,15
O=C(O)c1ccc(-n2ncc3c2/C(=C\c2cccc([N+](=O)[O-])c2)CC3)cc1,x,34*,x,x,9,x
Cc1ccc(S(=O)(=O)N2[C@@H](c3ccccc3F)C(C(=O)O)=CC[C@H]2c2cccs2)cc1,x,109,-1,-1,3,x
COc1cc(/C=N/Nc2nc3ccccc3[nH]2)cc(Br)c1OCC(=O)N(C)C,13,99,0,99*,6,20
O=C(CCCCCCC(=O)c1ccccc1)c1ccccc1,19,62*,-13,9,7,5
COc1ccc(N2C(=O)CSC2c2cccs2)cc1 (configuration not stated),8,111,0,99*,4,21
CCN(c1ccc(OC)cc1)S(=O)(=O)N1CCCC(C(=O)NCc2ccc(OC(C)C)cc2)C1 (configuration not stated),x,102,x,x,x,x
CCn1ccnc1C(O)c1ccc(N(C)C)cc1 (configuration not stated),1,x,2,99*,3,-1
Cc1ccc(/C=C2\C(=N)N3N=C(CC(=O)N4CCOCC4)SC3=NC2=O)o1,5,135,11,92*,-15,-16
Cc1ccc(NC2c3ccccc3C(=O)N2CCN2CCOCC2)cc1 (configuration not stated),2,83,18,98*,-4,9
SMILES,PolyA inh,Pemphigus Ab inh,NLRP3 yeast inh,ALR H2O2 inh,Arrestin-AP2 inh,NALP1 yeast inh
O=C(CSc1ccsc1[N+](=O)[O-])Nc1cc(F)ccc1F,-13,54*,x,x,21,8
O=C(O)c1ccccc1NC(=O)c1ccccc1Nc1ccccc1,10,99,15,98*,28,5
CCN(C(=O)CN1CCCc2cc(C)ccc21)c1c(N)n(Cc2ccccc2)c(=O)[nH]c1=O,x,109,x,x,48,x
COc1ccc(NC(=O)CSCc2ccc(C#N)cc2)c(OC)c1,12,97,32,98*,-2,-23
COc1ccc(C)cc1NC(C)C(=O)NC(=O)NC1CCCCC1 (configuration not stated),x,99,15,9,4,x
CC(=O)Nc1ccc(S(=O)(=O)Nc2nc3ccccc3nc2Nc2ccc(O)c(C(=O)O)c2)cc1,13,110,14,99*,8,24
CC(=O)c1cccc(NC(=O)CSCc2ccccc2)c1,7,99,5,97*,38,8
CC1=[N+](C)N(c2ccccc2)C(=O)C1N=Cc1ccccc1Cl (configuration not stated),-3,102,0,77*,0,29
CC(=O)Nc1ccc(SCC(=O)N(C)C2CCS(=O)(=O)C2)cc1 (configuration not stated),6,126,4,98*,10,-16
COc1ccc(C)cc1NC(=O)CSc1ccc(-c2ccco2)nn1,-6,x,8,-4,7,12
COc1ccc(C(=O)C(CN2CCOCC2)c2ccccc2)cc1F (configuration not stated),-4,107,x,x,-1,41*
O=C(c1ccc(F)cc1)N1CCCC(C(=O)N2CCN(c3ccccc3)CC2)C1 (configuration not stated),2,x,13,36,7,-15
c1ccc(N2CC3COc4ccccc4C3=N2)cc1 (configuration not stated),x,97,x,x,2,x
CN(C)c1ccc2nc3ccc(=[N+](C)C)cc-3sc2c1,x,102,24,99*,23,20
Cc1cc(C)n(CC(=O)NC2CCCCC2C)c(=O)c1C#N (configuration not stated),-8,110,27,1,6,x
COc1ccc(CNc2nc3ccccc3n2CCN2CCOCC2)cc1,1,99,8,94*,-1,-2
COc1ccc(CNC(=O)COC(=O)c2cc(C)oc2C)cc1,x,99,x,x,x,x
Cc1ccn(CCC(=O)Nc2ccc3c(c2)OCO3)n1,-14,103,14,-8,-13,22
CCn1c(-c2csc3c2CCCC3)n[nH]c1=S,-8,x,29,91*,3,24

# Source: PubChem BioAssay (several laboratories)
